The text below walks through data of the array DNA melting data of Ke et al. (doi:10.1101/2024.01.08.574731).

Data set [1] is described as follows: folding enthalpy; higher = less favourable; fluorescence melt of hairpins on a sequencing array, two-state fit. To be noted: sodium 0.088 M. An outline of the steps: (§1)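 To match UV melts, fitted temperatures were raised by 9.35 °C. These fits were bootstrapped two-state models that gave melting temperature and folding enthalpy, combined by inverse variance over four replicates. The input was normalised Cy3 fluorescence of library hairpins with annealed Cy3 and quencher oligos on a sequenced MiSeq flow cell, imaged in 50 mM Na-HEPES pH 8.0, 25 mM NaCl in 2.5 °C steps up to 60 °C.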

A short description of data set [2]: melting temperature; fluorescence melt of hairpins on a sequencing array, two-state fit, raised by 9.35 °C to match UV melts. As to conditions: sodium 0.088 M. A digest of the protocol: as §1

With GATCCTTGCTAGGATC ((((((....)))))), in data set [1], the folding enthalpy is -35.7 kcal/mol. Besides, in data set [2], the Tm came to 53.7 °C.

Take GTACTCGAAAGAGTTAC ((((((....))).))): the folding enthalpy in data set [1] was -14.8 kcal/mol. Further, the Tm in data set [2] was 38.9 °C.

Turning to GCTTGCGAAAGCAGCAGC ((((((....)))..))), the folding enthalpy in data set [1] was -11.4 kcal/mol. In addition, the Tm in data set [2] was found to be 46.4 °C.

Consider GATCTGAACGCAGATC ((((((....)))))), for which the folding enthalpy in data set [1] was -26.1 kcal/mol. Further, the Tm in data set [2] came out at 46.3 °C.

Regarding GCTCCGCGAAAGCTGTGC ((.(.((....)).).)), the folding enthalpy in data set [1] was -14.9 kcal/mol. Also, the Tm in data set [2] amounted to 41.2 °C.

Turning to GTTTTGGGAAACCGAAAC ((((.((....)).)))), in data set [1], the folding enthalpy is -38.3 kcal/mol. For the same sequence, the Tm in data set [2] came to 45.7 °C.

GTCGCTGGAAACGGCGAC (((((.(....).))))): the folding enthalpy in data set [1] is -43.8 kcal/mol. Further, the Tm in data set [2] came to 65.7 °C.

With GACTAACCGAAAGGTGTC (((..(((....)))))), the folding enthalpy in data set [1] is -18.3 kcal/mol. For the same sequence, the Tm in data set [2] is 41.4 °C.

For the sequence GCCGGGCGAAAGCTGGGC (((..((....))..))), the folding enthalpy in data set [1] is -26.3 kcal/mol. Also, the Tm in data set [2] is 61.2 °C.

Regarding GCGAAGGAAACTTCGC ((((((....)))))), the folding enthalpy in data set [1] is -34.8 kcal/mol. For the same sequence, in data set [2], the Tm stood at 63.7 °C.

GGTCGAGGAAACTCGGTC (..((((....))))..): the folding enthalpy in data set [1] is -16.2 kcal/mol. Besides, in data set [2], the Tm is 38.4 °C.

Regarding GCACAGCGAAAGCTTGC (((.(((....)))))), the folding enthalpy in data set [1] is -20.1 kcal/mol. In addition, in data set [2], the Tm is 51.5 °C.

With GATCTTTCGCAAGATC ((((((....)))))), in data set [1], the folding enthalpy is -32.4 kcal/mol. Also, the Tm in data set [2] is 43.5 °C.

For the sequence GTTCTCGGAAACGAGGAC ((.((((....)))).)), the folding enthalpy in data set [1] is -28.7 kcal/mol. In addition, in data set [2], the Tm came to 52 °C.

As to GCGAGTATCGC ((((...)))), in data set [1], the folding enthalpy is -18.7 kcal/mol. The Tm in data set [2] is 58.4 °C.

On to GATCAGTAGCCTGATC ((((((....)))))), for which, in data set [1], the folding enthalpy is -31.4 kcal/mol. In data set [2], the Tm was 49.6 °C.

In the case of GAGCCAGGAAACTGGTTC ((.((((....)))).)), in data set [1], the folding enthalpy is -29.9 kcal/mol. Moreover, the Tm in data set [2] is 49.4 °C.

As for GTACGACGAAAGTCTTAC (((.(((....))).))), the folding enthalpy in data set [1] is -26.1 kcal/mol. The Tm in data set [2] worked out at 40.3 °C.

Regarding GGCGTTGGAAACGACGTC (.(((.(....).))).), in data set [1], the folding enthalpy was -29.8 kcal/mol. For the same sequence, in data set [2], the Tm stood at 58.1 °C.

As for GTTCCGCGAAAGCGAAC (((.(((....)))))), the folding enthalpy in data set [1] was -14.7 kcal/mol. Also, the Tm in data set [2] came to 50.8 °C.

For the sequence GCCTAGCGAAAGCGATGC ((.(.((....)).).)), the folding enthalpy in data set [1] was -13.4 kcal/mol. For the same sequence, in data set [2], the Tm worked out at 44.1 °C.

GGAAACGAAAGTTGCTCC ((((((....)))..))): in data set [1], the folding enthalpy is -12.8 kcal/mol. Also, the Tm in data set [2] is 27.1 °C.

In the case of GCTCTGGGAAACCAGGGC ((.((((....)))).)), the folding enthalpy in data set [1] is -38 kcal/mol. In data set [2], the Tm came out at 54.6 °C.

As for GAGGCCGCGAAAGCGCTC (((..(((....)))))), the folding enthalpy in data set [1] was -12.8 kcal/mol. The Tm in data set [2] worked out at 35 °C.

With GATCTAGGTATAGATC ((((((....)))))), in data set [1], the folding enthalpy is -34.7 kcal/mol. Further, in data set [2], the Tm worked out at 47.5 °C.

With GATCAATTCATTGATC ((((((....)))))), the folding enthalpy in data set [1] was -50.7 kcal/mol. The Tm in data set [2] was determined as 53.1 °C.

For GACGTGGGAAACCGTGTC (((..((....))..))), the folding enthalpy in data set [1] was -16.8 kcal/mol. Also, the Tm in data set [2] was 36.6 °C.

In the case of GATCCGTTGTCGGATC ((((((....)))))), the folding enthalpy in data set [1] was -44.4 kcal/mol. Further, the Tm in data set [2] amounted to 59.4 °C.

GATCCGCTGTCGGATC ((((((....)))))): the folding enthalpy in data set [1] was -42.1 kcal/mol. In data set [2], the Tm was found to be 57.8 °C.

As for CGACCGGAAACGGTATCG ((((((....)))..))), the folding enthalpy in data set [1] is -13.6 kcal/mol. Further, in data set [2], the Tm was 33.6 °C.

Turning to GATCCTGCGCAGGATC ((((((....)))))), the folding enthalpy in data set [1] is -53 kcal/mol. Besides, the Tm in data set [2] was determined as 59.3 °C.

On to GCGTACGAAAGTAAACGC ((((((....)))..))), for which, in data set [1], the folding enthalpy is -34.5 kcal/mol. Besides, the Tm in data set [2] is 51.9 °C.

Take GAGATGGGAAACCATCTC (((((((....))))))): the folding enthalpy in data set [1] is -39.2 kcal/mol. Besides, the Tm in data set [2] was 60.3 °C.

With GATCTGACCTCAGATC ((((((....)))))), in data set [1], the folding enthalpy was -38.9 kcal/mol. The Tm in data set [2] is 49.3 °C.

With GGCGATTCGAAAGAAGCC (((..(((....)))))), the folding enthalpy in data set [1] was -23.2 kcal/mol. The Tm in data set [2] is 46.4 °C.

For the sequence GATCAAGTCATTGATC ((((((....)))))), the folding enthalpy in data set [1] was -41.8 kcal/mol. In addition, the Tm in data set [2] turned out to be 52.3 °C.

Consider GCGAGGCGAAAGCCCAGC ((..(((....)))..)), for which the folding enthalpy in data set [1] is -10.4 kcal/mol. The Tm in data set [2] amounted to 63.4 °C.

As to GCTAAGTCGAAAGACAGC (((..(((....)))))), in data set [1], the folding enthalpy is -20.2 kcal/mol. Also, in data set [2], the Tm was 41.2 °C.

Consider GCAAGCGAAAGCTCTGC ((((((....))).))), for which, in data set [1], the folding enthalpy is -20 kcal/mol. The Tm in data set [2] was determined as 45.9 °C.

For the sequence GTAGAGCCGAAAGGCTAC (((..(((....)))))), the folding enthalpy in data set [1] was -10.5 kcal/mol. For the same sequence, the Tm in data set [2] was 34.6 °C.

In the case of GCTGACGAAAGTCCGAGC ((((((....)))..))), the folding enthalpy in data set [1] is -17.6 kcal/mol. For the same sequence, in data set [2], the Tm amounted to 37.6 °C.

As for GGTTATACGAAAGTAACC (((..(((....)))))), the folding enthalpy in data set [1] was -14.7 kcal/mol. Besides, the Tm in data set [2] is 38.1 °C.

Turning to GTGCCAGGAAACCGGCAC (((((.(....).))))), the folding enthalpy in data set [1] is -42.2 kcal/mol. Besides, the Tm in data set [2] came to 59.2 °C.

GCATGGCGAAAGCGAAGC ((.(.((....)).).)): in data set [1], the folding enthalpy was -11.7 kcal/mol. Further, the Tm in data set [2] stood at 35.4 °C.

For the sequence GATCCTCATAGGATC ((((((...)))))), the folding enthalpy in data set [1] was -37.4 kcal/mol. In addition, the Tm in data set [2] stood at 53.1 °C.

Take GCGCCTCGAAAGAGTCGC (((.(((....))).))): the folding enthalpy in data set [1] is -38.3 kcal/mol. In data set [2], the Tm amounted to 58.7 °C.

In the case of GCGAGAGGAAACTCTTGC ((.((((....)))).)), the folding enthalpy in data set [1] is -37 kcal/mol. Further, the Tm in data set [2] came to 50 °C.

Turning to GTCGTCGAAAGACCAGAC ((((((....)))..))), the folding enthalpy in data set [1] was -16.6 kcal/mol. For the same sequence, the Tm in data set [2] stood at 34.9 °C.

As to GATCGTATTCACGATC ((((((....)))))), the folding enthalpy in data set [1] was -34.7 kcal/mol. The Tm in data set [2] is 55.1 °C.

Take GCCATTCGAAAGAAGGC (((.(((....)))))): in data set [1], the folding enthalpy is -25.6 kcal/mol. The Tm in data set [2] was 48.1 °C.

On to GGCGTCCGAAAGGAGCC (((.(((....)))))), for which, in data set [1], the folding enthalpy is -25.9 kcal/mol. Also, the Tm in data set [2] was found to be 59.5 °C.

On to GTCGCCGGAAACAGCGAC (((((.(....).))))), for which the folding enthalpy in data set [1] was -44.9 kcal/mol. Further, the Tm in data set [2] was determined as 54.9 °C.

For the sequence CGCGGAAGTATCCGCG ((((((....)))))), the folding enthalpy in data set [1] is -37.9 kcal/mol. Besides, the Tm in data set [2] was 69 °C.

For the sequence GCTCTCGAAAGAGTTAGC ((((((....)))..))), in data set [1], the folding enthalpy was -21.8 kcal/mol. For the same sequence, the Tm in data set [2] was determined as 35.3 °C.

Take GATCGCTTCCGCGATC ((((((....)))))): the folding enthalpy in data set [1] was -36 kcal/mol. Besides, the Tm in data set [2] turned out to be 67.2 °C.
